Measured values: ChEMBL document CHEMBL1156772, “Synthesis, affinity profile and functional activity of potent chiral muscarinic antagonists with a pyrrolidinylfuran structure” (J Med Chem, 2010)

Columns and labels:
[1] = target: T1, Muscarinic acetylcholine receptor M1 (Homo sapiens, UniProt P11229); assay: Displacement of [3H]NMS from human cloned muscarinic M1 receptor expressed in CHO cells by scintillation counting; assay type: cell-based
T1 sequence (P11229 whole entry): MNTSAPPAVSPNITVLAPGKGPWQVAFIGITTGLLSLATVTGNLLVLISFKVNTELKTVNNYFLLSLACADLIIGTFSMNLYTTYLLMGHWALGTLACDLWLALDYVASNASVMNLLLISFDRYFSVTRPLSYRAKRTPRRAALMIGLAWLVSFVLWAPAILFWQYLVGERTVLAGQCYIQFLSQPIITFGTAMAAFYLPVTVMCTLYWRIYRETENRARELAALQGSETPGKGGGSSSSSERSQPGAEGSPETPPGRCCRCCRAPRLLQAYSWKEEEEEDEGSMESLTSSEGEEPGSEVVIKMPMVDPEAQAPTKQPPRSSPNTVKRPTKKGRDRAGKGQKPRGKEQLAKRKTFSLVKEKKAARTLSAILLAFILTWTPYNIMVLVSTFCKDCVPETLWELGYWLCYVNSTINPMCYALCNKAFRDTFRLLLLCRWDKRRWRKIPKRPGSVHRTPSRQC

[2] = target: T2, Muscarinic receptor 4 (Cavia porcellus) (UniProt Q8VH25); assay: Antagonist activity at muscarinic M4 receptor in guinea pig lung strips assessed as effect on isotonic contraction after 60 mins; assay type: functional
T2 sequence (whole entry): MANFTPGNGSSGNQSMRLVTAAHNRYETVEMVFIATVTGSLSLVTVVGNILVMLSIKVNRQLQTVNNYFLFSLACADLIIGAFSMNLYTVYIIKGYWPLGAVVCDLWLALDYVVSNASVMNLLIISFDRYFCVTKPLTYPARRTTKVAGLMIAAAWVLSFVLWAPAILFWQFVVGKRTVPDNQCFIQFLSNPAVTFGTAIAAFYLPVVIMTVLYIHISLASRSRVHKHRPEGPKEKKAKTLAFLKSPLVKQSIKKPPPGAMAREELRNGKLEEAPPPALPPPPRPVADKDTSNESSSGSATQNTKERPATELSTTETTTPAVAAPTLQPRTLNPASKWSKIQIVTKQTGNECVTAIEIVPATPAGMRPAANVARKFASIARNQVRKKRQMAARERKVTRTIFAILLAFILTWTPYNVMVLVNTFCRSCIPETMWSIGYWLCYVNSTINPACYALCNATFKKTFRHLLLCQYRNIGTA

[3] = target: T3, Muscarinic acetylcholine receptor M4 (Homo sapiens, UniProt P08173); assay: Displacement of [3H]NMS from human cloned muscarinic M4 receptor expressed in CHO cells by scintillation counting; assay type: cell-based
T3 sequence (P08173 whole entry): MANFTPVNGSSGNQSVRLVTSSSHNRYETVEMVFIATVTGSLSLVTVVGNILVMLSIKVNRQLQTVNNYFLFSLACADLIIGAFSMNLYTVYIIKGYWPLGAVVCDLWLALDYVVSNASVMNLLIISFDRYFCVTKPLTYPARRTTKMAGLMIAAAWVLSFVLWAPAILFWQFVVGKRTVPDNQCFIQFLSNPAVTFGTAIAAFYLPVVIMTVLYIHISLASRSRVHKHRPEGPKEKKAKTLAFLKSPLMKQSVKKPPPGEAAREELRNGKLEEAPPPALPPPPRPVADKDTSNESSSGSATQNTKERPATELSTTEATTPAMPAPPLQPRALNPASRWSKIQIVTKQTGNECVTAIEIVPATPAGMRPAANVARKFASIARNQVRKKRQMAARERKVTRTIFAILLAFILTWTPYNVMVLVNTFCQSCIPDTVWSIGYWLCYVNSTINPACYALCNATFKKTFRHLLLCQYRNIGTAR

[4] = target: Muscarinic acetylcholine receptor M3 (Cavia porcellus) (UniProt Q8VH26); assay: Antagonist activity at muscarinic M3 receptor in guinea pig ileum assessed as effect on isotonic tension after 60 mins; assay type: functional, tissue-based
[5] = target: Muscarinic acetylcholine receptor M3 (Homo sapiens, UniProt P20309); assay: Displacement of [3H]NMS from human cloned muscarinic M3 receptor expressed in CHO cells by scintillation counting; assay type: cell-based
[6] = target: T4, Muscarinic acetylcholine receptor M5 (Homo sapiens, UniProt P08912); assay: Displacement of [3H]NMS from human cloned muscarinic M5 receptor expressed in CHO cells by scintillation counting; assay type: cell-based
T4 sequence (P08912 whole entry): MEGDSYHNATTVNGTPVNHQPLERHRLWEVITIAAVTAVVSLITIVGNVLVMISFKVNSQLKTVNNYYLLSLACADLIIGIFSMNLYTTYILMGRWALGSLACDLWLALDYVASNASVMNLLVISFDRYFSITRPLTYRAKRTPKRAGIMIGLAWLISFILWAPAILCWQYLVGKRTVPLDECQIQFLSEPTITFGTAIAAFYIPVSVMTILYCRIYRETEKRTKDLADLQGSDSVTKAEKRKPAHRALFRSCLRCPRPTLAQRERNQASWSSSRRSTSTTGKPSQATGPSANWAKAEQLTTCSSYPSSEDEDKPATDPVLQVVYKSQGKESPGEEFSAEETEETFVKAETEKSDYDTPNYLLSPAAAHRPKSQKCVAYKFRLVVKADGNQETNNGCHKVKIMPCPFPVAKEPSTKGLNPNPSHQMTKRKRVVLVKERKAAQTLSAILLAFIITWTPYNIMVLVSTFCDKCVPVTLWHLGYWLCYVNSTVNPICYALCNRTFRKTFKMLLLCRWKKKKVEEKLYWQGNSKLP
Summary of the method: (§1)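 Equilibrium radioligand binding in CHO cells expressing the human muscarinic subtype, following the authors' earlier protocol.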

[7] = target: T5, Muscarinic receptor 2 (Cavia porcellus) (UniProt Q8VH27); assay: Antagonist activity at muscarinic M2 receptor in guinea pig left atrium assessed as effect on electrically-stimulated inotropic activity after 60 mins; assay type: functional, tissue-based; conditions: Cardiac atrium
T5 sequence (whole entry): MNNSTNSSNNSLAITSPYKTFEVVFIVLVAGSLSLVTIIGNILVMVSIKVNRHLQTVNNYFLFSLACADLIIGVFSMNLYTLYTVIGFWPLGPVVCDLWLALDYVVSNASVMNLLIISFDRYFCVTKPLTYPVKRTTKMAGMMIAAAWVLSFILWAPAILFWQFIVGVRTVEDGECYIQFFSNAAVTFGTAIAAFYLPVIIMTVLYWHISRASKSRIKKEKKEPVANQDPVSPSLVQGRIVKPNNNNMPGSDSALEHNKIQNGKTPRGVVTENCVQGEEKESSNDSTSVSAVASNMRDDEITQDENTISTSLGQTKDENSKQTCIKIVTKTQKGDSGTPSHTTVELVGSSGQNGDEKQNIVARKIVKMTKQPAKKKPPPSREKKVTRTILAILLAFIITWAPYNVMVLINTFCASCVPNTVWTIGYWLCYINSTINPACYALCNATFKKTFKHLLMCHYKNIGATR

[8] = target: T6, Muscarinic acetylcholine receptor M2 (Homo sapiens, UniProt P08172); assay: Displacement of [3H]NMS from human cloned muscarinic M2 receptor expressed in CHO cells by scintillation counting; assay type: cell-based; summary of the method: as §1
T6 sequence (P08172 whole entry): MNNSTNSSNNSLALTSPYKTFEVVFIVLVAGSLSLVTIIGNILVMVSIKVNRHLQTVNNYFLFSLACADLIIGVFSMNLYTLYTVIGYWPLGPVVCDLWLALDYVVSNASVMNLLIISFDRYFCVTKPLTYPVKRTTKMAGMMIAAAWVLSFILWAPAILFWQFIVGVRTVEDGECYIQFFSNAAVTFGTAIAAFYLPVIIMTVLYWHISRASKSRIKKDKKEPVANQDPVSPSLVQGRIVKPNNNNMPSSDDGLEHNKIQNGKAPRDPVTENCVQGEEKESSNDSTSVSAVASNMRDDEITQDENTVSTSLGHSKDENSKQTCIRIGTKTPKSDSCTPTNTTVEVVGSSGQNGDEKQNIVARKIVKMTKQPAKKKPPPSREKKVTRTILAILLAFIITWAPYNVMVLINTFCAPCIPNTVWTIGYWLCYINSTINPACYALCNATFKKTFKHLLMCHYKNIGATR

[9] = Antagonist activity at muscarinic M1 receptor in New Zealand rabbit vas deferens assessed as effect on electrically-stimulated muscle contraction after 60 mins; assay type: functional, Oryctolagus cuniculus

Chain of Muscarinic acetylcholine receptor M3 (Cavia porcellus) (Q8VH26 1-587): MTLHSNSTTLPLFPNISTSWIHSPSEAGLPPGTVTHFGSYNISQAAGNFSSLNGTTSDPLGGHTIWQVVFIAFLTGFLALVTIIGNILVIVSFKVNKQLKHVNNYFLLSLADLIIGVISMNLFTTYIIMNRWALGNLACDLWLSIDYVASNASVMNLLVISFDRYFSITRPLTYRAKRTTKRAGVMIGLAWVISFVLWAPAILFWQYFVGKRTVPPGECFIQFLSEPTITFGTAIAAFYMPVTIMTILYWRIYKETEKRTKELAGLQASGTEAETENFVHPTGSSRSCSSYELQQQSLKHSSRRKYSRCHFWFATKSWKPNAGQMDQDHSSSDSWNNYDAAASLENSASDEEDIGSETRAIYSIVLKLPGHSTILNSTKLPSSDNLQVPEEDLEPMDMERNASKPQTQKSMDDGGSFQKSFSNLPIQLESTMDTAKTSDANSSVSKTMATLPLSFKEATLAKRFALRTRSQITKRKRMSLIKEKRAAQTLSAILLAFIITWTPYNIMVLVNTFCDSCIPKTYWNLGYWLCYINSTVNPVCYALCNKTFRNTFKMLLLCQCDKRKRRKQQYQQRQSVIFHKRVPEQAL
Chain of Muscarinic acetylcholine receptor M3 (P20309 whole entry): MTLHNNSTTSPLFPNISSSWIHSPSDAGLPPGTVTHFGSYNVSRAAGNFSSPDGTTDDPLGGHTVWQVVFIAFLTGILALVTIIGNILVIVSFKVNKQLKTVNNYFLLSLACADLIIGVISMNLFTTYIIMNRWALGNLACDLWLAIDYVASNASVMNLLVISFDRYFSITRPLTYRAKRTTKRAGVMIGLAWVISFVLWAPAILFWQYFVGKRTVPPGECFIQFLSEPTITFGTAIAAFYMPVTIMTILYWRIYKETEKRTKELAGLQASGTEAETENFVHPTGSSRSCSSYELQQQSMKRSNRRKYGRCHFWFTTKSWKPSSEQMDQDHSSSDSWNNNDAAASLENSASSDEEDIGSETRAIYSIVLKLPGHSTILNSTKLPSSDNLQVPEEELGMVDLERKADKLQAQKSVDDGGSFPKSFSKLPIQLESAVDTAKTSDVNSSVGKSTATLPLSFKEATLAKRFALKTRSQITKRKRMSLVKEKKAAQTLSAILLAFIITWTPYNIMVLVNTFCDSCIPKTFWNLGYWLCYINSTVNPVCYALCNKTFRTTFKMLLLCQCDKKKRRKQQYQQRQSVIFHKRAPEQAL

| Compound | Ki [1] [nM] | pKb [2] | Ki [3] [nM] | pKb [4] | Ki [5] [nM] | Ki [6] [nM] | pKb [7] | Ki [8] [nM] | pKb [9] |
| --- | --- | --- | --- | --- | --- | --- | --- | --- | --- |
| C[N+]1(C)CCC[C@@H]1c1ccc([C@@](O)(c2ccccc2)C2CCCCC2)o1 | 47.9 | 6.33 | 372 | 6.95 | 155 | 229 | 6.85 | 87.1 |  |
| C[N+]1(C)CCCC1c1ccc(C(O)(c2ccccc2)c2ccccc2)o1 (racemic) [listing 1 of 2 here] |  | 6.2 |  | 7.6 |  |  | 7.08 |  |  |
| CN1CCCC1c1ccc(C(O)(c2ccccc2)C2CCCCC2)o1 (mixture of isomers) | 1.23 | < 5 | 14.1 | 7.8 | 7.76 | 7.08 | 6.98 | 6.76 |  |
| C[N+]1(C)CCC[C@@H]1c1ccc([C@](O)(c2ccccc2)C2CCCCC2)o1.[I-] | 0.692 | 7.75 | 4.27 | 8.95 | 1.51 | 1.55 | 8.49 | 2.34 | 10.15 |
| C[N+]1(C)CCC[C@H]1c1ccc([C@@](O)(c2ccccc2)C2CCCCC2)o1 | 331 | < 5 | 2340 | 6.32 | 513 | 871 | 5.92 | 759 |  |
| CN1CCC[C@@H]1c1ccc([C@](O)(c2ccccc2)C2CCCCC2)o1 | 1.23 | 5.92 | 3.98 | 8.76 | 1.66 | 3.31 | 7.91 | 4.57 | 9.58 |
| C[N+]1(C)CCCC1c1ccc(C(c2ccccc2)c2ccccc2)o1 (racemic) [listing 1 of 2 here] | 11.5 |  | 38 |  | 23.4 | 31.6 |  | 13.5 |  |
| CN1CCCC1c1ccc(C(c2ccccc2)c2ccccc2)o1 (centres undefined) | 42.7 | 5.19 | 158 | 6.81 | 85.1 | 105 | 6.52 | 64.6 | 6.64 |
| CN1CCCC1c1ccc(C(c2ccccc2)C2CCCCC2)o1 (mixture of isomers) | 13.5 | < 5 | 77.6 | 7.05 | 33.9 | 55 | 5.36 | 141 |  |
| CN1CCC[C@H]1c1ccc([C@](O)(c2ccccc2)C2CCCCC2)o1 | 22.9 | 5.84 | 55 | 7.66 | 23.4 | 27.5 | 6.65 | 60.3 |  |
| CN1CCC[C@@H]1c1ccc([C@@](O)(c2ccccc2)C2CCCCC2)o1 | 191 | < 5 | 550 | 6.77 | 324 | 468 | 6.23 | 363 |  |
| C[N+]1(C)CCCC1c1ccc(C(c2ccccc2)c2ccccc2)o1 (racemic) [listing 2 of 2 here] |  | < 5 |  | 7.59 |  |  | 7.09 |  |  |
| CN1CCCC1c1ccc(C(O)(c2ccccc2)c2ccccc2)o1 (racemic) | 35.5 | < 5 | 105 | 6.65 | 95.5 | 97.7 | 6.92 | 29.5 | 6.91 |
| C[N+]1(C)CCCC1c1ccc(C(O)(c2ccccc2)c2ccccc2)o1.[I-] (mixture of isomers) |  |  |  |  |  |  |  |  | 8.46 |
| C[N+]1(C)CCCC1c1ccc(C(O)(c2ccccc2)c2ccccc2)o1 (racemic) [listing 2 of 2 here] | 23.4 |  | 64.6 |  | 36.3 | 37.2 |  | 31.6 |  |
| C[N+]1(C)CCCC1c1ccc(C(c2ccccc2)c2ccccc2)o1.[I-] (mixture of isomers) |  |  |  |  |  |  |  |  | 7.91 |
| CN1CCC[C@H]1c1ccc([C@@](O)(c2ccccc2)C2CCCCC2)o1 | 1230 | < 5 | 3090 | 6.41 | 1660 | 1550 | 5.95 | 3240 |  |
| C[N+]1(C)CCCC1c1ccc(C(O)(c2ccccc2)C2CCCCC2)o1 (mixture of isomers) | 2.09 | 5.9 | 15.5 | 8.35 | 7.24 | 11.5 | 7.88 | 10.2 |  |
| C[N+]1(C)CCC[C@H]1c1ccc([C@](O)(c2ccccc2)C2CCCCC2)o1 | 9.12 | 6.16 | 33.1 | 7.95 | 9.33 | 12 | 7.32 | 20 |  |
| C[N+]1(C)CCCC1c1ccc(C(c2ccccc2)C2CCCCC2)o1 (mixture of isomers) | 6.61 | 5.69 | 19.5 | 7.88 | 8.91 | 15.5 | 6.21 | 17.4 |  |
